Where “and” joins values, the source holds several entries; their conditions need not be identical. Equal entries are not always repeated.
Legend:
Format in all cases: toxicity, cell-based
HEK-293T = test: Multiplex assay against HEK293T; conditions: human, number of replicates 2
Procedure, shortened: (§1)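 With compound added, live cells were imaged on a CQ1 microscope at 37°C and 5% CO2; staining with Hoechst33342, BioTracker Green Microtubule Cytoskeleton Dye, MitoTracker Red and Annexin V Alexa Fluor 680 had been done at seeding. The CellPathfinder machine-learning gating scheme split cells into Hoechst high-intensity objects or normal cells, normal cells into healthy, pyknosed or fragmented nuclei, and pyknosed cells into mitotic or apoptotic. The tubulin, mitochondrial-mass and membrane-permeability phenotypes are per cents of healthy-nucleus cells.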

U2OS = test: Multiplex assay against U2OS; conditions: human, number of replicates 2; procedure, shortened: as §1
Fibroblast = test: Multiplex assay against human fibroblast; conditions: number of replicates 2; procedure, shortened: as §1
[1] = 12 h, 1 µM, compound concentration 1 uM
[2] = 12 h, 10 µM, compound concentration 10 uM
[3] = 24 h, 1 µM, compound concentration 1 uM
[4] = 24 h, 10 µM, compound concentration 10 uM
[5] = 48 h, 1 µM, compound concentration 1 uM
[6] = 48 h, 10 µM, compound concentration 10 uM

CCCCOc1c(C(=O)c2c(F)cc(C)cc2F)c[nH]c2nncc1-2
Population Apoptotic (%) (HEK-293T; [1]): 54% and 43%
Population Fragmented Nuclei (%) (HEK-293T; [1]): 3% and 2%
Population Healthy Nuclei (%) (HEK-293T; [1]): 87% and 86%
Population Hoechst High Intensity Objects (%) (HEK-293T; [1]): 7% and 6%
Population Membrane Permeable-Phenotype (%) (HEK-293T; [1]): 3% and 4%
Population Mitochondria Different-Phenotype (%) (HEK-293T; [1]): 11% and 7%
Population Mitotic Cells (%) (HEK-293T; [1]): 45% and 56%
Population Normal (%) (HEK-293T; [1]): 92% and 93%
Population Pyknosed Nuclei (%) (HEK-293T; [1]): 9% and 11%
Population Tubulin-Different-Phenotype (%) (HEK-293T; [1]): 58% and 46%
Total Cell Count (HEK-293T; [1]): 782 and 748
Population Apoptotic (%) (HEK-293T; [2]): 50% and 64%
Population Fragmented Nuclei (%) (HEK-293T; [2]): 3%
Population Healthy Nuclei (%) (HEK-293T; [2]): 85% and 81%
Population Hoechst High Intensity Objects (%) (HEK-293T; [2]): 10% and 11%
Population Membrane Permeable-Phenotype (%) (HEK-293T; [2]): 7% and 4%
Population Mitochondria Different-Phenotype (%) (HEK-293T; [2]): 17%
Population Mitotic Cells (%) (HEK-293T; [2]): 50% and 35%
Population Normal (%) (HEK-293T; [2]): 89% and 88%
Population Pyknosed Nuclei (%) (HEK-293T; [2]): 11% and 14%
Population Tubulin-Different-Phenotype (%) (HEK-293T; [2]): 77% and 74%
Total Cell Count (HEK-293T; [2]): 766 and 710
Population Apoptotic (%) (HEK-293T; [3]): 34% and 50%
Population Fragmented Nuclei (%) (HEK-293T; [3]): 7% and 5%
Population Healthy Nuclei (%) (HEK-293T; [3]): 85%
Population Hoechst High Intensity Objects (%) (HEK-293T; [3]): 10% and 11%
Population Membrane Permeable-Phenotype (%) (HEK-293T; [3]): 1% and 3%
Population Mitochondria Different-Phenotype (%) (HEK-293T; [3]): 4% and 5%
Population Mitotic Cells (%) (HEK-293T; [3]): 65% and 50%
Population Normal (%) (HEK-293T; [3]): 89% and 88%
Population Pyknosed Nuclei (%) (HEK-293T; [3]): 7% and 8%
Population Tubulin-Different-Phenotype (%) (HEK-293T; [3]): 32% and 46%
Total Cell Count (HEK-293T; [3]): 1018 and 1015
Population Apoptotic (%) (HEK-293T; [4]): 59% and 67%
Population Fragmented Nuclei (%) (HEK-293T; [4]): 5%
Population Healthy Nuclei (%) (HEK-293T; [4]): 82% and 83%
Population Hoechst High Intensity Objects (%) (HEK-293T; [4]): 9% and 10%
Population Membrane Permeable-Phenotype (%) (HEK-293T; [4]): 3% and 2%
Population Mitochondria Different-Phenotype (%) (HEK-293T; [4]): 5%
Population Mitotic Cells (%) (HEK-293T; [4]): 40% and 32%
Population Normal (%) (HEK-293T; [4]): 90% and 89%
Population Pyknosed Nuclei (%) (HEK-293T; [4]): 11%
Population Tubulin-Different-Phenotype (%) (HEK-293T; [4]): 57% and 52%
Total Cell Count (HEK-293T; [4]): 954 and 851
Population Fragmented Nuclei (%) (HEK-293T; [5]): 17% and 10%
Population Healthy Nuclei (%) (HEK-293T; [5]): 79% and 86%
Population Hoechst High Intensity Objects (%) (HEK-293T; [5]): 16%
Population Membrane Permeable-Phenotype (%) (HEK-293T; [5]): 4% and 2%
Population Mitochondria Different-Phenotype (%) (HEK-293T; [5]): 1% and 2%
Population Mitotic Cells (%) (HEK-293T; [5]): 88% and 65%
Population Normal (%) (HEK-293T; [5]): 83%
Population Pyknosed Nuclei (%) (HEK-293T; [5]): 2% and 3%
Population Tubulin-Different-Phenotype (%) (HEK-293T; [5]): 24% and 36%
Total Cell Count (HEK-293T; [5]): 1720 and 1259
Population Apoptotic (%) (HEK-293T; [6]): 41% and 63%
Population Fragmented Nuclei (%) (HEK-293T; [6]): 13% and 10%
Population Healthy Nuclei (%) (HEK-293T; [6]): 82% and 86%
Population Hoechst High Intensity Objects (%) (HEK-293T; [6]): 12%
Population Membrane Permeable-Phenotype (%) (HEK-293T; [6]): 4% and 1%
Population Mitochondria Different-Phenotype (%) (HEK-293T; [6]): 4% and 5%
Population Mitotic Cells (%) (HEK-293T; [6]): 58% and 36%
Population Normal (%) (HEK-293T; [6]): 87%
Population Pyknosed Nuclei (%) (HEK-293T; [6]): 3% and 2%
Population Tubulin-Different-Phenotype (%) (HEK-293T; [6]): 46% and 47%
Total Cell Count (HEK-293T; [6]): 1114 and 939
Population Apoptotic (%) (U2OS; [1]): 54% and 60%
Population Healthy Nuclei (%) (U2OS; [1]): 52% and 86%
Population Hoechst High Intensity Objects (%) (U2OS; [1]): 0%
Population Membrane Permeable-Phenotype (%) (U2OS; [1]): 0% and 3%
Population Mitochondria Different-Phenotype (%) (U2OS; [1]): 0% and 1%
Population Mitotic Cells (%) (U2OS; [1]): 45% and 40%
Population Normal (%) (U2OS; [1]): 100%
Population Pyknosed Nuclei (%) (U2OS; [1]): 20% and 9%
Population Tubulin-Different-Phenotype (%) (U2OS; [1]): 89% and 86%
Population Apoptotic (%) (U2OS; [2]): 42% and 84%
Population Fragmented Nuclei (%) (U2OS; [2]): 19% and 8%
Population Healthy Nuclei (%) (U2OS; [2]): 29% and 79%
Population Hoechst High Intensity Objects (%) (U2OS; [2]): 0%
Population Membrane Permeable-Phenotype (%) (U2OS; [2]): 2% and 1%
Population Mitochondria Different-Phenotype (%) (U2OS; [2]): 0%
Population Normal (%) (U2OS; [2]): 100%
Population Tubulin-Different-Phenotype (%) (U2OS; [2]): 73% and 91%
Total Cell Count (U2OS; [2]): 143 and 207
Population Apoptotic (%) (U2OS; [3]): 46% and 62%
Population Fragmented Nuclei (%) (U2OS; [3]): 10% and 5%
Population Healthy Nuclei (%) (U2OS; [3]): 52% and 82%
Population Hoechst High Intensity Objects (%) (U2OS; [3]): 0%
Population Membrane Permeable-Phenotype (%) (U2OS; [3]): 0% and 1%
Population Mitochondria Different-Phenotype (%) (U2OS; [3]): 0%
Population Mitotic Cells (%) (U2OS; [3]): 53% and 37%
Population Normal (%) (U2OS; [3]): 100%
Population Tubulin-Different-Phenotype (%) (U2OS; [3]): 76% and 79%
Population Apoptotic (%) (U2OS; [4]): 41% and 66%
Population Hoechst High Intensity Objects (%) (U2OS; [4]): 1% and 0%
Population Membrane Permeable-Phenotype (%) (U2OS; [4]): 6% and 2%
Population Mitochondria Different-Phenotype (%) (U2OS; [4]): 0%
Population Mitotic Cells (%) (U2OS; [4]): 58% and 33%
Population Normal (%) (U2OS; [4]): 98% and 100%
Population Tubulin-Different-Phenotype (%) (U2OS; [4]): 81% and 86%
Total Cell Count (U2OS; [4]): 187 and 205
Population Apoptotic (%) (U2OS; [5]): 37% and 67%
Population Fragmented Nuclei (%) (U2OS; [5]): 5% and 4%
Population Healthy Nuclei (%) (U2OS; [5]): 71% and 88%
Population Hoechst High Intensity Objects (%) (U2OS; [5]): 0%
Population Membrane Permeable-Phenotype (%) (U2OS; [5]): 4% and 2%
Population Mitochondria Different-Phenotype (%) (U2OS; [5]): 4% and 1%
Population Mitotic Cells (%) (U2OS; [5]): 62% and 32%
Population Normal (%) (U2OS; [5]): 100% and 99%
Population Tubulin-Different-Phenotype (%) (U2OS; [5]): 77% and 74%
Population Apoptotic (%) (U2OS; [6]): 35% and 75%
Population Hoechst High Intensity Objects (%) (U2OS; [6]): 0%
Population Membrane Permeable-Phenotype (%) (U2OS; [6]): 7% and 4%
Population Mitochondria Different-Phenotype (%) (U2OS; [6]): 0%
Population Mitotic Cells (%) (U2OS; [6]): 64% and 24%
Population Normal (%) (U2OS; [6]): 100%
Population Tubulin-Different-Phenotype (%) (U2OS; [6]): 73% and 77%
Total Cell Count (U2OS; [6]): 291 and 241
Population Apoptotic (%) (Fibroblast; [1]): 52% and 40%
Population Fragmented Nuclei (%) (Fibroblast; [1]): 11% and 8%
Population Healthy Nuclei (%) (Fibroblast; [1]): 61% and 73%
Population Hoechst High Intensity Objects (%) (Fibroblast; [1]): 0%
Population Membrane Permeable-Phenotype (%) (Fibroblast; [1]): 8% and 5%
Population Mitochondria Different-Phenotype (%) (Fibroblast; [1]): 0%
Population Mitotic Cells (%) (Fibroblast; [1]): 47% and 60%
Population Normal (%) (Fibroblast; [1]): 100%
Population Pyknosed Nuclei (%) (Fibroblast; [1]): 27% and 18%
Population Tubulin-Different-Phenotype (%) (Fibroblast; [1]): 21% and 12%
Total Cell Count (Fibroblast; [1]): 200 and 276
Population Apoptotic (%) (Fibroblast; [2]): 57% and 64%
Population Fragmented Nuclei (%) (Fibroblast; [2]): 10% and 8%
Population Healthy Nuclei (%) (Fibroblast; [2]): 64% and 57%
Population Hoechst High Intensity Objects (%) (Fibroblast; [2]): 0%
Population Membrane Permeable-Phenotype (%) (Fibroblast; [2]): 2% and 8%
Population Mitochondria Different-Phenotype (%) (Fibroblast; [2]): 1% and 0%
Population Mitotic Cells (%) (Fibroblast; [2]): 42% and 35%
Population Normal (%) (Fibroblast; [2]): 99%
Population Pyknosed Nuclei (%) (Fibroblast; [2]): 25% and 33%
Population Tubulin-Different-Phenotype (%) (Fibroblast; [2]): 22% and 19%
Total Cell Count (Fibroblast; [2]): 271 and 238
Population Apoptotic (%) (Fibroblast; [3]): 50% and 43%
Population Fragmented Nuclei (%) (Fibroblast; [3]): 14% and 7%
Population Healthy Nuclei (%) (Fibroblast; [3]): 55% and 66%
Population Hoechst High Intensity Objects (%) (Fibroblast; [3]): 0%
Population Membrane Permeable-Phenotype (%) (Fibroblast; [3]): 7%
Population Mitochondria Different-Phenotype (%) (Fibroblast; [3]): 0% and 1%
Population Mitotic Cells (%) (Fibroblast; [3]): 49% and 56%
Population Normal (%) (Fibroblast; [3]): 100%
Population Pyknosed Nuclei (%) (Fibroblast; [3]): 29% and 25%
Population Tubulin-Different-Phenotype (%) (Fibroblast; [3]): 26% and 11%
Total Cell Count (Fibroblast; [3]): 193 and 267
Population Apoptotic (%) (Fibroblast; [4]): 81% and 68%
Population Fragmented Nuclei (%) (Fibroblast; [4]): 10%
Population Healthy Nuclei (%) (Fibroblast; [4]): 64% and 51%
Population Hoechst High Intensity Objects (%) (Fibroblast; [4]): 0%
Population Membrane Permeable-Phenotype (%) (Fibroblast; [4]): 4%
Population Mitochondria Different-Phenotype (%) (Fibroblast; [4]): 1%
Population Mitotic Cells (%) (Fibroblast; [4]): 18% and 31%
Population Normal (%) (Fibroblast; [4]): 99% and 100%
Population Pyknosed Nuclei (%) (Fibroblast; [4]): 25% and 37%
Population Tubulin-Different-Phenotype (%) (Fibroblast; [4]): 27% and 18%
Total Cell Count (Fibroblast; [4]): 281 and 247
Population Apoptotic (%) (Fibroblast; [5]): 66% and 59%
Population Fragmented Nuclei (%) (Fibroblast; [5]): 18% and 9%
Population Healthy Nuclei (%) (Fibroblast; [5]): 53% and 64%
Population Hoechst High Intensity Objects (%) (Fibroblast; [5]): 1% and 0%
Population Membrane Permeable-Phenotype (%) (Fibroblast; [5]): 14% and 11%
Population Mitochondria Different-Phenotype (%) (Fibroblast; [5]): 0%
Population Mitotic Cells (%) (Fibroblast; [5]): 33% and 40%
Population Normal (%) (Fibroblast; [5]): 98% and 100%
Population Pyknosed Nuclei (%) (Fibroblast; [5]): 27% and 26%
Population Tubulin-Different-Phenotype (%) (Fibroblast; [5]): 38% and 17%
Total Cell Count (Fibroblast; [5]): 197 and 276
Population Apoptotic (%) (Fibroblast; [6]): 76% and 77%
Population Fragmented Nuclei (%) (Fibroblast; [6]): 11% and 12%
Population Healthy Nuclei (%) (Fibroblast; [6]): 46% and 64%
Population Hoechst High Intensity Objects (%) (Fibroblast; [6]): 0%
Population Mitochondria Different-Phenotype (%) (Fibroblast; [6]): 0% and 1%
Population Mitotic Cells (%) (Fibroblast; [6]): 23% and 22%
Population Normal (%) (Fibroblast; [6]): 99% and 100%
Population Pyknosed Nuclei (%) (Fibroblast; [6]): 42% and 22%
Population Tubulin-Different-Phenotype (%) (Fibroblast; [6]): 45% and 39%
Total Cell Count (Fibroblast; [6]): 261 and 279

Source: ChEMBL document CHEMBL5303300, “EUbOPEN Chemogenomics Library - Multiplex” (2023)
